Calls of active or inactive are those of the source. The calls are words filed in the database; no cut-off is given here.
Experiments:
Assay type in all cases: cell-based
[1] = target: T1, Peroxisome proliferator-activated receptor gamma (Mus musculus) (UniProt P37238); experiment: Agonist activity at PPARgamma in mouse 3T3L1 cells assessed as downregulation of CD36 mRNA level at 10 uM after 6 days […] relative to control; details: 3T3-L1
T1 sequence (whole entry): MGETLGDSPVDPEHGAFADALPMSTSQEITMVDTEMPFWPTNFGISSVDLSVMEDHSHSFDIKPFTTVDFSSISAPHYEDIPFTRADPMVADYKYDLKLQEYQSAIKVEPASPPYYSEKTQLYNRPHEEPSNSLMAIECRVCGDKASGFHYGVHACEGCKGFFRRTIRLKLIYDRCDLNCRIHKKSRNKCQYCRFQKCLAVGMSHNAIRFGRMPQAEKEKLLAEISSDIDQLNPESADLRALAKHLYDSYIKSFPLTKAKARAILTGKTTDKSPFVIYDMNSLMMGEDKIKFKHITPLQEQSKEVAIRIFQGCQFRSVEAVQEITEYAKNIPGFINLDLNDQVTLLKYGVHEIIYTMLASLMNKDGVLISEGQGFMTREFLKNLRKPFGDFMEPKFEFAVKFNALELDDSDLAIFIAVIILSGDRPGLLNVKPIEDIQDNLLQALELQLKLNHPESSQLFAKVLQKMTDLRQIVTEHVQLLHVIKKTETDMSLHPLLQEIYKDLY

[2] = target: T1, Peroxisome proliferator-activated receptor gamma (Mus musculus); experiment: Agonist activity at PPARgamma in mouse 3T3L1 cells assessed as upregulation of ADPN mRNA level at 10 uM after 6 days […] relative to control; details: 3T3-L1
[3] = target: T2, Peroxisome proliferator-activated receptor gamma (Homo sapiens) (UniProt P37231); experiment: Transactivation of PPARgamma (unknown origin) expressed in HEK293 cells co-transfected with AP2-PPRE by luciferase reporter gene assay
T2 sequence (whole entry): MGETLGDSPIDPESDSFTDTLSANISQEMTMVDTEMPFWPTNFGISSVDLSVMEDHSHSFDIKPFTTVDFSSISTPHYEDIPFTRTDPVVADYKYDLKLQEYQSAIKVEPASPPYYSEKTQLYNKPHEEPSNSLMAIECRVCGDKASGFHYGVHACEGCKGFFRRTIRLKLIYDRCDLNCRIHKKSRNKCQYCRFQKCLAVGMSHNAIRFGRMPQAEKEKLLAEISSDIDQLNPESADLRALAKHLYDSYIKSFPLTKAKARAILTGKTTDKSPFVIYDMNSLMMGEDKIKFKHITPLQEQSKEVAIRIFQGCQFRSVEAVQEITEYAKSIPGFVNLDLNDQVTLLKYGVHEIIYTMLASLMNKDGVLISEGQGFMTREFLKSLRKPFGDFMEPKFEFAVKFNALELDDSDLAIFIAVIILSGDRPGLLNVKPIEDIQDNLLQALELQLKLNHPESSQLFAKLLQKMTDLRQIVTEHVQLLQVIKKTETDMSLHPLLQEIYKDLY
Summary of the method: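 PPRE reporter plasmid (AP2 promoter element) transiently co-transfected into HEK-293 cells with RXR, PPARγ and β-galactosidase vectors using Lipofectamine 2000. Cells were treated across a dose–response series, plotted on a log(μM) axis from about −2 to 2. Luciferase was read as relative light units on a luminometer and normalised to β-galactosidase activity measured with ONPG.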

[4] = target: T1, Peroxisome proliferator-activated receptor gamma (Mus musculus); experiment: Agonist activity at PPARgamma in mouse 3T3L1 cells assessed as downregulation of DGAT mRNA level at 10 uM after 6 days […] relative to control; details: 3T3-L1
[5] = target: T1, Peroxisome proliferator-activated receptor gamma (Mus musculus); experiment: Agonist activity at PPARgamma in mouse 3T3L1 cells assessed as downregulation of FABP mRNA level at 10 uM after 6 days […] relative to control; details: 3T3-L1
[6] = target: T1, Peroxisome proliferator-activated receptor gamma (Mus musculus); experiment: Agonist activity at PPARgamma in mouse 3T3L1 cells assessed as downregulation of FATP mRNA level at 10 uM after 6 days […] relative to control; details: 3T3-L1
[7] = target: T1, Peroxisome proliferator-activated receptor gamma (Mus musculus); experiment: Agonist activity at PPARgamma in mouse 3T3L1 cells assessed as upregulation of HSL mRNA level at 10 uM after 6 days […] relative to control; details: 3T3-L1
[8] = target: T3, Peroxisome proliferator-activated receptor delta (Mus musculus) (UniProt P35396); experiment: Agonist activity at PPARdelta in mouse 3T3L1 cells assessed as upregulation of PDK4 mRNA level at 10 uM after 6 days […] relative to control; details: 3T3-L1
T3 sequence (whole entry): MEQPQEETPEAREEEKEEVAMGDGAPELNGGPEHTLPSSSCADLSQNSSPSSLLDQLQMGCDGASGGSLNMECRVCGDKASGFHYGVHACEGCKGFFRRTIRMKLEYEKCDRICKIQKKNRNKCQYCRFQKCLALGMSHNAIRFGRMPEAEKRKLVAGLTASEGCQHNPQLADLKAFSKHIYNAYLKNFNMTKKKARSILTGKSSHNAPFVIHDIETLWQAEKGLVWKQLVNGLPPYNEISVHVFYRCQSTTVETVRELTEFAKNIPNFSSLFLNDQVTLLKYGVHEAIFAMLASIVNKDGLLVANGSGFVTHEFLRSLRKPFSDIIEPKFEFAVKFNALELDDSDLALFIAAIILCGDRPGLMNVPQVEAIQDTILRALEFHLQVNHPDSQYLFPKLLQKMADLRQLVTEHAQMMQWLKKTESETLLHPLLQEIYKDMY

[9] = target: T1, Peroxisome proliferator-activated receptor gamma (Mus musculus); experiment: Agonist activity at PPARgamma in mouse 3T3L1 cells assessed as upregulation of ATGL mRNA level at 10 uM after 6 days […] relative to control; details: 3T3-L1
[10] = target: T1, Peroxisome proliferator-activated receptor gamma (Mus musculus); experiment: Agonist activity at PPARgamma in mouse 3T3L1 cells assessed as upregulation of MCAD mRNA level at 10 uM after 6 days […] relative to control; details: 3T3-L1

- Activity [1]: Active
- Activity [2]: Active
- Activity [3]: Active
- Activity [4]: Active
- Activity [5]: Active
- Activity [6]: Active
- Activity [7]: Active
- Activity [8]: Active
- Activity [9]: Active
- Activity [10]: Active
Compound: Cc1ccc(CNCCCN(Cc2ccc(C(=O)O)cc2)Cc2cc(C(F)(F)F)cc(C(F)(F)F)c2)cc1
